In ChEMBL document CHEMBL1129642, “Design, synthesis, and evaluation of 2 beta-alkenyl penam sulfone acids as inhibitors of beta-lactamases” (J Med Chem, 1996):

What was measured:
[1] = tested on: Escherichia coli; test: Compound was tested for the half saturation constant derived from concentration dependence studies in Escherichia coli TEM-3.; type: functional
In short: (§1)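 Purified β-lactamases (C. freundii 1928, E. coli SNO3, TEM-3, SHV-2) reacted with inhibitor. K_S is the half-saturation constant for forming the acyl-enzyme complex, taken from the concentration dependence of that reaction. It was obtained together with the acylation rate k_on and the acyl-enzyme breakdown rate k_off, using previously published kinetic methods.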

[2] = biological target: Metallo-beta-lactamase type 2 (Bacteroides fragilis, UniProt P25910); test: Compound was tested for inhibition of Beta-lactamase from Bacteroides fragilis BF 101
[3] = biological target: Beta-lactamase (Staphylococcus aureus, UniProt P00807); test: Compound was tested for inhibition of Beta-lactamase from Staphylococcus aureus PCI
[4] = biological target: T1, Beta-lactamase (Bacillus licheniformis, UniProt P00808); test: Compound was tested for inhibition of Beta-lactamase from Bacillus licheniformis 749/C
[5] = biological target: Beta-lactamase L1 (Stenotrophomonas maltophilia, UniProt P52700); test: Compound was tested for inhibition of Beta-lactamase from Xanthomonas maltophila 328
[6] = biological target: T2, Beta-lactamase TEM (Escherichia coli, UniProt P62593); test: Compound was tested for inhibition of Beta-lactamase from RTEM-1
[7] = tested on: Citrobacter freundii; test: Compound was tested for the half saturation constant derived from concentration dependence studies in Citrobacter freundii; type: functional; in short: as §1
[8] = tested on: Enterobacter cloacae; test: Compound was tested for inhibition of Ent. cloacae 908R in combination with Ceftriaxone (expressed in MIC).; type: functional, organism-based
In short: (§2)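 MICs determined by serial 2-fold dilution in Mueller-Hinton broth with an inoculum of approximately 10⁵ cfu/mL. The test compound was combined with ceftriaxone.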

[9] = tested on: Escherichia coli; test: Compound was tested for the half saturation constant derived from concentration dependence studies in Escherichia coli SNO3.; type: functional; in short: as §1
[10] = tested on: Escherichia coli; test: Compound was tested for the half saturation constant derived from concentration dependence studies in Escherichia coli SHV-2.; type: functional; in short: as §1
[11] = biological target: Penicillin-binding protein 2b (Staphylococcus aureus, UniProt Q9XDB3); test: Compound was tested for inhibition of Penicillin-binding protein 3 from Staphylococcus aureus (Schoch).
In short: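 Competition for penicillin binding measured on S. aureus Schoch membrane fragments with 14C-labelled benzylpenicillin as the probe. The value is the IC50 (µM) for the PBP 3 band.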

[12] = biological target: T3, Beta-lactamase (Pseudomonas aeruginosa (strain ATCC 15692 / PAO1 / 1C / PRS 101 / LMG12228), UniProt P24735); test: Compound was tested for inhibition of Beta-lactamase from Pseudomonas aeruginosa GN10362
[13] = biological target: Beta-lactamase pse-1 (Escherichia coli, UniProt Q2V0Y6); test: Compound was tested for inhibition of Beta-lactamase from PSE-1
[14] = tested on: Citrobacter freundii; test: Compound was tested for inhibition of Citrobacter freundii 1928 in combination with Ceftriaxone (expressed in MIC).; type: functional, organism-based
[15] = biological target: PBP3 from Escherichia coli (K-12) (Escherichia coli, UniProt P0AD68); test: Compound was tested for inhibition of Penicillin-binding protein 3 from Escherichia coli.
[16] = biological target: T3, Beta-lactamase; test: Compound was tested for inhibition of Beta-lactamase from Pseudomonas aeruginosa MK-1184
[17] = tested on: Bacillus licheniformis; test: Compound was tested for inhibition of Bacillus licheniformis 749/C, class A of beta-Lactamases.; type: functional, organism-based
[18] = biological target: Beta-lactamase SHV-1 (Escherichia coli, UniProt P0AD63); test: Compound was tested for inhibition of Beta-lactamase from SHV-2
[19] = biological target: T2, Beta-lactamase TEM; test: Compound was tested for inhibition of Beta-lactamase from RTEM-2
[20] = tested on: Pseudomonas aeruginosa; test: Compound was tested for inhibition of Pseudomonas aeruginosa 18SH in combination with Ceftriaxone (expressed in MIC).; type: functional, organism-based; in short: as §2
[21] = biological target: Beta-lactamase OXA-1 (Escherichia coli, UniProt P13661); test: Compound was tested for inhibition of Beta-lactamase from OXA-1
[22] = tested on: Pseudomonas aeruginosa; test: Compound was tested for inhibition of Pseudomonas aeruginosa 18SH in combination with Ceftriaxone; type: functional; in short: as §2
[23] = (§3) Compound was tested for inhibition of pTEM-4 from Escherichia coli in combination with Ceftriaxone; type: functional; in short: as §2
[24] = (§4) Compound was tested for inhibition of TEM-1, class A of beta-lactamases.; type: functional, Escherichia coli
[25] = (§5) Compound was tested for inhibition of pTEM-3 from Escherichia coli in combination with Ceftriaxone; type: functional; in short: as §2
[26] = (§6) Compound was tested for inhibition of TEM-3, class A of beta-lactamases.; type: functional, Escherichia coli
[27] = tested on: Enterobacter cloacae; test: (§7) Compound was tested for inhibition of Ent. cloacae 908R in combination with Ceftriaxone; type: functional; in short: as §2
[28] = tested on: Citrobacter freundii; test: Compound was tested for inhibition of Citrobacter freundii 1928 in combination with Ceftriaxone; type: functional; in short: as §2
[29] = biological target: T1, Beta-lactamase; test: Compound was tested for inhibition of Bacillus licheniformis 749/C, class A of Beta-lactamase
[30] = biological target: Beta-lactamase (Escherichia coli K-12, UniProt P00811); test: Compound was tested for inhibition of Escherichia coli AmpC, class C of Beta-lactamase
[31] = biological target: T4, Penicillin-binding protein 1B (Escherichia coli K-12, UniProt P02919); test: Compound was tested for inhibition of Penicillin-binding protein 1b from Escherichia coli.
T4 sequence (P02919 whole entry): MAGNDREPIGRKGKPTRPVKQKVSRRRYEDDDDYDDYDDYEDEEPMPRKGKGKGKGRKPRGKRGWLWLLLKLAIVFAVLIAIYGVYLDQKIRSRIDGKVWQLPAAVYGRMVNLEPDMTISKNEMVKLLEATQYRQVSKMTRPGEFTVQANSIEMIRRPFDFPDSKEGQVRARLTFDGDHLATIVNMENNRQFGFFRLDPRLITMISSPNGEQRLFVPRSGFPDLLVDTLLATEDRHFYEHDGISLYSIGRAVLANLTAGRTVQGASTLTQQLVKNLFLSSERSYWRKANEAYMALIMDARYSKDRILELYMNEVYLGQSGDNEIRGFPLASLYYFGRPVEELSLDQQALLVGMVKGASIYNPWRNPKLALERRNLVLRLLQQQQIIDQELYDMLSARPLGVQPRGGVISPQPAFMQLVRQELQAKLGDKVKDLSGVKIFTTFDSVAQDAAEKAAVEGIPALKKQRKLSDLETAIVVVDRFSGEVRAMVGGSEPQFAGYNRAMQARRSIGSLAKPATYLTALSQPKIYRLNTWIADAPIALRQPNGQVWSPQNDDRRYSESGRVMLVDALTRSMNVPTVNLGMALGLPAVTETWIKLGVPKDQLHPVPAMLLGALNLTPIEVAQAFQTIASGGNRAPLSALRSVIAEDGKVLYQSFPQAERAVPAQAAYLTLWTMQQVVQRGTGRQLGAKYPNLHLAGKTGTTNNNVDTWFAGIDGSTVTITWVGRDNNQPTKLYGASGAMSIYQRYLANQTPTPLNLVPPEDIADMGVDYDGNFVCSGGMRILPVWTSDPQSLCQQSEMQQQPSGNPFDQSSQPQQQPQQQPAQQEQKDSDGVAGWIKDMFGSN
In short: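 Penicillin binding was assayed on membrane fragments from E. coli W3110 or S. aureus Schoch, using ¹⁴C-labeled benzylpenicillin as the probe. IC₅₀ values are reported in µM.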

[32] = Compound was tested for inhibition of Penicillin-binding protein 2x from Streptococcus pneumoniae
In short: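 S. pneumoniae PBP 2x was assayed as recombinant soluble protein. IC₅₀ values are reported in µM.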

[33] = biological target: Beta-lactamase (Citrobacter freundii, UniProt P05193); test: Compound was tested for inhibition of Citrobacter freundii 1928, class C of Beta-lactamase
[34] = as §4; set-up: species or system Escherichia coli
[35] = biological target: T3, Beta-lactamase; test: Compound was tested for inhibition of Pseudomonas aeruginosa 18SH, class C of Beta-lactamase
[36] = tested on: Escherichia coli; test: as §5; in short: as §2
[37] = as §6; set-up: species or system Escherichia coli
[38] = tested on: Escherichia coli; test: as §3; in short: as §2
[39] = tested on: Enterobacter cloacae; test: as §7; type: functional, organism-based; in short: as §2

T3 sequence (P24735 whole entry): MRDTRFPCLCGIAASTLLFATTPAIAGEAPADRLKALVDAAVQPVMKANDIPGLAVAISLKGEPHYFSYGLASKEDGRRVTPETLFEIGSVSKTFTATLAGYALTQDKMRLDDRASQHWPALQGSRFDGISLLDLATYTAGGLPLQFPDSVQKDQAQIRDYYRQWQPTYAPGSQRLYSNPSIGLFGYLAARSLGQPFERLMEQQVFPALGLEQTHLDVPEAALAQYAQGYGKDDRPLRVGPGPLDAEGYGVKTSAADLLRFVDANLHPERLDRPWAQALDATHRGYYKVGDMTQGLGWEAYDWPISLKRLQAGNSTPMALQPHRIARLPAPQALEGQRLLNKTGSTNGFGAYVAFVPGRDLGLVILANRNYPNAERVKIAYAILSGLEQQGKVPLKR
T2 sequence (P62593 whole entry): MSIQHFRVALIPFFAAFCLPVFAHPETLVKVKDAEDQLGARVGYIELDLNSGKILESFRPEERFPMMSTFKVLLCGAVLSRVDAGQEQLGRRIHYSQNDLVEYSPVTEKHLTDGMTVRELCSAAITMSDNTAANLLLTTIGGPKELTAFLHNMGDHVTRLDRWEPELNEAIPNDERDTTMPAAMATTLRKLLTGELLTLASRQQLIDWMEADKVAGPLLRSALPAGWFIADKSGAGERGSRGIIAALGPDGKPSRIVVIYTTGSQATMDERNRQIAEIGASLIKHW
T1 sequence (P00808 whole entry): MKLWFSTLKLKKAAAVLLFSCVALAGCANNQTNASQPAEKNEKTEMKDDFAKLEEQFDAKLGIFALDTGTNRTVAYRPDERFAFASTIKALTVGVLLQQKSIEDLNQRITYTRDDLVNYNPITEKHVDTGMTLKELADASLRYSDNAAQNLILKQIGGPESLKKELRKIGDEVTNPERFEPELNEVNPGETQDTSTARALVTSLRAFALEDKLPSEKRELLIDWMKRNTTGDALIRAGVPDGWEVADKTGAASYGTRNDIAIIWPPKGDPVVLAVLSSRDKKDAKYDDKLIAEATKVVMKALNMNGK
Sequence of Beta-lactamase L1 (P52700 whole entry): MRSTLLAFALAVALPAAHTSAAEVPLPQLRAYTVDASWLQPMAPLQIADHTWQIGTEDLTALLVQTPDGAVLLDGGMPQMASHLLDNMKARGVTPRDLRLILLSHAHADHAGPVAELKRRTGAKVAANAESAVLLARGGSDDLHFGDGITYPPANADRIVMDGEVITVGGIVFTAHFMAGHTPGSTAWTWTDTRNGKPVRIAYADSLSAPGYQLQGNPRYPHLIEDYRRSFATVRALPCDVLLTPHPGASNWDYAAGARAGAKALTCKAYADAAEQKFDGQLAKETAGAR
Sequence of Beta-lactamase SHV-1 (P0AD63 22-286 limits assumed): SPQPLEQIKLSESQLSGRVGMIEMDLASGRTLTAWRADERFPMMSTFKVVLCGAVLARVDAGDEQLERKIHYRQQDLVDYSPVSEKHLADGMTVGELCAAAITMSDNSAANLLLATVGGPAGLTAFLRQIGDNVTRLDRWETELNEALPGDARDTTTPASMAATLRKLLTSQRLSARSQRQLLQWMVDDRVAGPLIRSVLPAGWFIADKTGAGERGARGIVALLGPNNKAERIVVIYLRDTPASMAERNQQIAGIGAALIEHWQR
Sequence of Beta-lactamase OXA-1 (P13661 whole entry): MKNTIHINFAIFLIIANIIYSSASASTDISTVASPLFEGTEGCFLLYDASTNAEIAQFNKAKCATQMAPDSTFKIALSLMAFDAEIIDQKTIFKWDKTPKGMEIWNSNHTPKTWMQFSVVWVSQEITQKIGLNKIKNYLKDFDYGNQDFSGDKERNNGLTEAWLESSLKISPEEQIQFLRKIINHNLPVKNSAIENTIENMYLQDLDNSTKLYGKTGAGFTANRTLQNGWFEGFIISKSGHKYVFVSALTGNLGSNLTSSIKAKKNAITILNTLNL
Sequence of Metallo-beta-lactamase type 2 (P25910 whole entry): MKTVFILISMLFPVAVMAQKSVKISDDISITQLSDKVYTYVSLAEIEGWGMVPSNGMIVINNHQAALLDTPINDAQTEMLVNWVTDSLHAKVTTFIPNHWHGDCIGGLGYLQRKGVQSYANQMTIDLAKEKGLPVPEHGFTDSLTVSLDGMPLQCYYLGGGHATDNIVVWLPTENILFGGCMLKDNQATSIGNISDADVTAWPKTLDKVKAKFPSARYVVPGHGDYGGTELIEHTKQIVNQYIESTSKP
Sequence of Beta-lactamase pse-1 (Q2V0Y6 whole entry): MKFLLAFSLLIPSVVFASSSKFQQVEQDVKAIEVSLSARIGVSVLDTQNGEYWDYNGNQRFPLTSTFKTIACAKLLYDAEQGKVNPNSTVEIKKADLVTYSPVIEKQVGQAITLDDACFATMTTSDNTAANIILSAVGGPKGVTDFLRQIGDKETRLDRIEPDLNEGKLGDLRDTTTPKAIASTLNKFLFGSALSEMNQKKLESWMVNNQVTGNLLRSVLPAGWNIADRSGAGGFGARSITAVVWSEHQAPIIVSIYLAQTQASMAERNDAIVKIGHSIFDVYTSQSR
Sequence of Beta-lactamase (Citrobacter freundii, UniProt P05193) (P05193 whole entry): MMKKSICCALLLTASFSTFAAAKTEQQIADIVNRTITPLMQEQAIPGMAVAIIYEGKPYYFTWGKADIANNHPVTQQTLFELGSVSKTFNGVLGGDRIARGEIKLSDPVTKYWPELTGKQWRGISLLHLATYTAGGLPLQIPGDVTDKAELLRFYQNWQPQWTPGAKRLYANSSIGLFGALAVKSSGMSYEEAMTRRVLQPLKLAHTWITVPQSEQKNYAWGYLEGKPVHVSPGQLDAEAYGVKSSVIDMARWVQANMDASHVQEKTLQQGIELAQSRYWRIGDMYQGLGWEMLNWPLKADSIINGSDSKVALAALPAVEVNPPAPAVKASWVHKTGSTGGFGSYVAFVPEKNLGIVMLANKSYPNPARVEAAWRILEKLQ
Sequence of PBP3 from Escherichia coli (K-12) (P0AD68 whole entry, looked up): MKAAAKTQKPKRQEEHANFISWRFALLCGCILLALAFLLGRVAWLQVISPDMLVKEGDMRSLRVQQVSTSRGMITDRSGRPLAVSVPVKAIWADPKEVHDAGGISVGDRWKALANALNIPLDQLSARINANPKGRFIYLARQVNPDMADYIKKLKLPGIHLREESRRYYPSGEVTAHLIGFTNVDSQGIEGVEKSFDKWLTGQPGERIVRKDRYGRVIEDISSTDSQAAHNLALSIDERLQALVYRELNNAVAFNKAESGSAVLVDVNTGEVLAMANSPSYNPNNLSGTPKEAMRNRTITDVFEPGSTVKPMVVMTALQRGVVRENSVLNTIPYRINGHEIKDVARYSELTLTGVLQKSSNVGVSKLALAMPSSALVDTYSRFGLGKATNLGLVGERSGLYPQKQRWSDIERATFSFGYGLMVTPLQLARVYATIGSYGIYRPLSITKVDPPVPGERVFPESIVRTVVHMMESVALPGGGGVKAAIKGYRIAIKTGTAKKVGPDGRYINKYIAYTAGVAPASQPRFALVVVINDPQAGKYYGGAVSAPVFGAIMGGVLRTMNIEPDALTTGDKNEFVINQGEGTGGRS
Sequence of Beta-lactamase (Escherichia coli K-12, UniProt P00811) (P00811 whole entry): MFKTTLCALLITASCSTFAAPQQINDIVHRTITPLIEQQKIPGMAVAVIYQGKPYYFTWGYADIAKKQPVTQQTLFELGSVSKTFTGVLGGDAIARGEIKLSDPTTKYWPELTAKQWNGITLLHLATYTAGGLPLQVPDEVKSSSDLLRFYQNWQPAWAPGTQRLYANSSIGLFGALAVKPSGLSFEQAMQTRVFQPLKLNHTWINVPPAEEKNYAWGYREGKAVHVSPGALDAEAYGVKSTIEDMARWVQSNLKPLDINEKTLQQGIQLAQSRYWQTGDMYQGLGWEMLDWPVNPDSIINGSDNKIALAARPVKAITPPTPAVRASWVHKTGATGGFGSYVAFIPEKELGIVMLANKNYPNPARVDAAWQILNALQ

SMILES	IC50 [17] [µM]	MIC [22] [mg/L]	MIC [23] [mg/L]	IC50 [24] [µM]	MIC [25] [mg/L]	IC50 [26] [µM]	MIC [27] [mg/L]	MIC [28] [mg/L]	other results
C[C@]1(C=CC#N)[C@H](C(=O)O)N2C(=O)C[C@H]2S1(=O)=O [Ro-481220]	0.32								Ks [1]: 0.56 µM; IC50 [2]: 200 µM; IC50 [3]: 0.25 µM; IC50 [4]: 0.32 µM; IC50 [5]: 24 µM; IC50 [6]: 1.07 µM; Ks [7]: 125 µM; MIC [8]: 1 mg/L; Ks [9]: 377 µM; Ks [10]: 2.3 µM; IC50 [11]: 170 µM; IC50 [12]: 0.86 µM; IC50 [13]: 0.09 µM; MIC [14]: 1 mg/L; IC50 [15]: > 340 µM; IC50 [16]: 1.97 µM; IC50 [18]: 0.54 µM; IC50 [19]: 0.98 µM; MIC [20]: 4 mg/L; IC50 [21]: 0.1 µM
C[C@]1(/C=C/c2cncs2)[C@H](C(=O)O)N2C(=O)C[C@H]2S1(=O)=O		16					> 16	8	IC50 [29]: 5.4 µM; IC50 [30]: 45 µM; IC50 [31]: > 10000 µM; IC50 [32]: 50 µM; IC50 [33]: 1.3 µM; IC50 [34]: 8.5 µM; IC50 [35]: 0.54 µM; MIC [36]: 1 mg/L; IC50 [37]: 0.16 µM; MIC [38]: 4 mg/L
C[C@]1(/C=C\C(N)=O)[C@H](C(=O)O)N2C(=O)C[C@H]2S1(=O)=O	3.4	4	2	1.2	0.25	0.13	4	2	
C[C@]1(/C=C\C#N)[C@H](C(=O)O)N2C(=O)C[C@H]2S1(=O)=O	0.32								MIC [8]: 4 mg/L; MIC [14]: 2 mg/L; MIC [20]: 16 mg/L

The remaining compounds from weak to strong by IC50 [17], led by results:

IC50 [17] [µM]	MIC [22] [mg/L]	MIC [23] [mg/L]	IC50 [24] [µM]	MIC [25] [mg/L]	IC50 [26] [µM]	MIC [27] [mg/L]	MIC [28] [mg/L]	SMILES	other results
6.6	4	1	5.6	0.25	0.06	4	4	C[C@]1(/C=C\Cl)[C@H](C(=O)[O-])N2C(=O)C[C@H]2S1(=O)=O.[Na+]	
6.5	8	4	9.1	1	0.76		4	C[C@]1(/C=C/COC(N)=O)[C@H](C(=O)O)N2C(=O)C[C@H]2S1(=O)=O	MIC [39]: 8 mg/L
3.6	16	2	6.5	0.5	0.6	8	8	C[C@]1(C=CCO)[C@H](C(=O)[O-])N2C(=O)C[C@H]2S1(=O)=O.[Na+]	
1.7	16	2	12	0.5	0.22	8	4	C[C@]1(/C=C/c2nnco2)[C@H](C(=O)[O-])N2C(=O)C[C@H]2S1(=O)=O.[Na+]	
